Activity, IC50 and inhibition data for 31 compounds are collected here from ChEMBL document CHEMBL1154042, “2-Oxoamide inhibitors of phospholipase A2 activity and cellular arachidonate release based on dipeptides and pseudodipeptides” (Bioorg Med Chem, 2009).

Test [1] has as its system RAW264.7. The experiment in a line: Antiinflammatory activity in mouse RAW264.7 cells assessed as inhibition of Kdo2 lipid-A-stimulated arachidonic acid release at 25 uM for 1 hr. It counts as functional. Conditions: for inhibition at 25 µM: RAW264.7, 1 h. The gist of the method: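 RAW 264.7 macrophages plated at 2 × 10^6 cells per well and left to adhere overnight. Preincubated 30 min with 25 μM inhibitor, then stimulated with Kdo2-Lipid A. Supernatants collected 1 h later. AA extracted and measured by HPLC-MS, normalized to pmol AA per million cells via DNA quantitation.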

Test [2] concerns RAW264.7. The experiment in a line: Antiinflammatory activity in mouse RAW264.7 cells assessed as inhibition of Kdo2 lipid-A-stimulated arachidonic acid release after 1 hr. Type of test: functional, cell-based. To be noted: RAW264.7, 1 h. The method in brief: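 RAW 264.7 macrophages grown in DMEM with 10% FBS, 2 mM glutamine, penicillin/streptomycin and non-essential amino acids at 37 °C, 5% CO2. Plated at 2 × 10^6 cells per well, adhered overnight. Inhibitor added 30 min before Kdo2-Lipid A, supernatants taken 1 h after stimulation. AA extracted and quantitated by HPLC-MS, normalized to pmol per million cells by DNA quantitation. IC50 = concentration giving half of the maximal inhibition seen.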

In test [3] the target is T1, 85/88 kDa calcium-independent phospholipase A2 (Homo sapiens) (UniProt O60733).
T1 sequence (whole entry): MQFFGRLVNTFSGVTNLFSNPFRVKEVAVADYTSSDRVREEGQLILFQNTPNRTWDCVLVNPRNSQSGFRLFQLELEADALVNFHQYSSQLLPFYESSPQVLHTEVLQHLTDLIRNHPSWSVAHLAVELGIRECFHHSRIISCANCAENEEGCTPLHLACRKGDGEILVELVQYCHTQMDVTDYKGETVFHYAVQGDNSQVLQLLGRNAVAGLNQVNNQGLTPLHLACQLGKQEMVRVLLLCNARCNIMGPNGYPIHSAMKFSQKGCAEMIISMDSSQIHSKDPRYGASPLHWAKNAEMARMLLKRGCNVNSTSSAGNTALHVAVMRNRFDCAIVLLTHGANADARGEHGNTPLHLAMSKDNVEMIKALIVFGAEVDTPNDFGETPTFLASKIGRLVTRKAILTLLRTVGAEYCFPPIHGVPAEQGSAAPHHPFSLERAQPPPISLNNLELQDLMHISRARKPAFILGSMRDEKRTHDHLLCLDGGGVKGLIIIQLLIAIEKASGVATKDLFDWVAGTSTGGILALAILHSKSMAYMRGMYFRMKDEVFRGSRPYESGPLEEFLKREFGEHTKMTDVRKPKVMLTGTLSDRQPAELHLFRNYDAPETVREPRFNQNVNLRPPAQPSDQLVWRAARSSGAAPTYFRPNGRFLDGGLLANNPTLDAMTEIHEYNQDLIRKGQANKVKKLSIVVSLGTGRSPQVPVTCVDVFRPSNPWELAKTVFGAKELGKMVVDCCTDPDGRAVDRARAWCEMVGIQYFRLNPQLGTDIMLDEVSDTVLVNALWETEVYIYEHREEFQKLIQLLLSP
The experiment in a line: Inhibition of human group-6A iPLA2 at 0.091 mole fraction by mixed micellar assay. The gist of the method:
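Modified Dole assay, percent inhibition at 0.091 mole fraction inhibitor. Micelles were either 400 μM Triton X-100, 99 μM DPPC, 1.5 μM 14C-DPPC in 200 mM HEPES pH 7.0, 1 mM ATP, 2 mM DTT, 0.1 mg/ml BSA, or 400 μM Triton X-100, 98.3 μM PAPC, 1.7 μM 14C-PAPC in 100 mM HEPES pH 7.5, 2 mM ATP, 4 mM DTT.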

In test [4] the target is T2, Phospholipase A2 group V (Homo sapiens) (UniProt P39877).
T2 sequence (whole entry): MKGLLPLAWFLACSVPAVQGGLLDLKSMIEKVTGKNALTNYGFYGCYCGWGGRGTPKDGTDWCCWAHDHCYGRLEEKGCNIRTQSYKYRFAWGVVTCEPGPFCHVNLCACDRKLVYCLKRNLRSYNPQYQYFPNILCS
The experiment in a line: Inhibition of human group-5 sPLA2 at 0.091 mole fraction by mixed micellar assay. The gist of the method: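 Radiometric modified Dole assay screening at 0.091 mole fraction inhibitor, giving percent inhibition. Mixed micelles of 400 μM Triton X-100, 99 μM DPPC and 1.5 μM 14C-DPPC in 50 mM Tris pH 8.0 with 5 mM CaCl2.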

In test [5] the target is T3, Cytosolic phospholipase A2 (Homo sapiens) (UniProt P47712).
T3 sequence (whole entry): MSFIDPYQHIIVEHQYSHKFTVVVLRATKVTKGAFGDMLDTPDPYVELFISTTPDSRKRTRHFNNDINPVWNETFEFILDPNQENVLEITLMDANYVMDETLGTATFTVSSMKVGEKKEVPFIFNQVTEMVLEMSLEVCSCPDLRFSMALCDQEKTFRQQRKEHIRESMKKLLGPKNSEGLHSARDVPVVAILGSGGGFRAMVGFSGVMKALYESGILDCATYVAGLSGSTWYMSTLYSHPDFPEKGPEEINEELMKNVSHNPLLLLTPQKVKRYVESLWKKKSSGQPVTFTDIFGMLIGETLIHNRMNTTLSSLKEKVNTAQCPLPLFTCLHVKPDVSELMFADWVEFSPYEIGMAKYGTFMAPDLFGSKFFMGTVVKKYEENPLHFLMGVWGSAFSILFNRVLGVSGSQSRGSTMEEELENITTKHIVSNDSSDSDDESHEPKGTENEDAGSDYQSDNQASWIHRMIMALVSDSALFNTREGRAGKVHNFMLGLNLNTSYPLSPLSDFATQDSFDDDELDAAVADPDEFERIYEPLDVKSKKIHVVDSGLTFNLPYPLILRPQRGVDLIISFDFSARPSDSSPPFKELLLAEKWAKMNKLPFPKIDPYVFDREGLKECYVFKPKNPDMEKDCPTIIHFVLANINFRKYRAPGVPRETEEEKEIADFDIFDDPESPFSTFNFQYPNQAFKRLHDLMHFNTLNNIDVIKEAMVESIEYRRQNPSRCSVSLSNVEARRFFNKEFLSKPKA
The experiment in a line: Inhibition of human group-4A cPLA2 at 0.091 mole fraction by mixed micellar assay. The gist of the method:
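Modified Dole assay, single point at 0.091 mole fraction inhibitor. Mixed micelles: 400 μM Triton X-100, 97 μM PAPC, 1.8 μM 14C-PAPC, 3 μM PIP2. Buffer: 100 mM HEPES pH 7.5, 90 μM CaCl2, 2 mM DTT, 0.1 mg/ml BSA. Percent inhibition reported.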

As usually defined, the IC50 is the concentration that inhibits the measured activity by half. In general, inhibition refers to the percentage by which the read-out fell short of the control.

On to `CCCCCCCCCCCCCCC(=O)C(=O)N[C@H](/C=C/C(=O)OC)CCCC`, for which the Activity result in test [1] is “Toxic”.

In the case of `CCCCCCCCCCCCCCC(=O)C(=O)N[C@H](/C=C/C(=O)O)CCCC`, the half-maximal inhibitory concentration (IC50) in test [2] turned out to be 25 µM. Also, the inhibition at 25 µM in test [1] turned out to be 16%.

`CCCCCCCCCCC(=O)C(=O)N[C@@H](CCCC)C(=O)O`: the inhibition at 25 µM in test [1] turned out to be 79%.

In the case of `CCCCCCCCCCCCCCC(=O)C(=O)N[C@@H](CCCC)CCCC(=O)O`, the 50% inhibitory concentration (IC50) in test [2] amounted to 7 µM. In test [1], the inhibition at 25 µM turned out to be 30%.

For the compound `CCCCCCCCCCCCCCC(=O)C(=O)N[C@@H](CCCC)COCC(=O)O`, the inhibition is under 25% in test [3], under 25% in test [4] and over 90% in test [5]. For the same compound, the half-maximal inhibitory concentration (IC50) in test [2] was 2 µM.

As to `CCCCCCCCCCCCCCC(=O)C(=O)NCCCC(=O)O`, the IC50 in test [2] was found to be 25 µM. Also, in test [1], the inhibition at 25 µM worked out at 27%.

As to `CCCCCCCCCCCCCCC(=O)C(=O)N[C@H](C(=O)NCC(=O)O)C(C)C`, the values for the inhibition in test [3], in test [4] and in test [5] were under 25%, under 25% and over 90%, respectively.

`CCCCCCCCCCCCCCC(=O)C(=O)N[C@@H](CCCC)C(=O)NCC(=O)OC(C)(C)C`: the inhibition in test [3] is over 90%; in test [4], 59%; in test [5] it was 72%.

Regarding `CCCCCCCCCCCCCCC(=O)C(=O)N[C@@H](CCCC)CCC(=O)OC`, the Activity result in test [1] was “Toxic”.

With `CCCCCCCCCCCCCCC(=O)C(=O)N[C@@H](CCCC)COCC(=O)OCC`, the inhibition is over 90% in test [3], 81% in test [4] and 52% in test [5].

Consider `CCCCCCCCCCCCCCC(=O)C(=O)NCCCCC(=O)OC(C)(C)C`, for which the inhibition at 25 µM in test [1] came to 59%.

`CCCCCCCCCCCCCCC(=O)C(=O)NCCCC(=O)COCC`: the inhibition in test [3] and in test [5] was over 90% in each case.

Take `CCCCCCCCCCCCCCC(=O)C(=O)NCCC(=O)OC(C)(C)C`: the Activity entry in test [1] was “Toxic”.

`CCCCCCCCCCCCCCC(=O)C(=O)N[C@@H](CCCC)CCC(=O)O`: the 50% inhibitory concentration (IC50) in test [2] was found to be 25 µM. The inhibition at 25 µM in test [1] was found to be 30%.

For the compound `CCCCCCCCCCCCCC(=O)C(=O)N[C@@H](CCCC)CCCCC(=O)O`, in test [1], the Activity result was “Toxic”.

For the compound `CCCCCCCCCCCCCCC(=O)C(=O)NCCCC(=O)CO`, the values for the inhibition in test [3] and in test [5] were under 25% and over 90%, respectively.

Turning to `CCCCCCCCCCCCCCC(=O)C(=O)N[C@@H](CCCC)C(=O)NCC(=O)OC`, the inhibition in test [3] is over 90%; in test [4], 65%; in test [5] it was over 90%.

As to `CCCCCCCCCCC(=O)C(=O)N[C@@H](CCC(=O)OC)COC(=O)NCCCCCCCC`, the Activity entry in test [1] was “Toxic”.

On to `CCCCCCCCCCCCCCC(=O)C(=O)N[C@@H](CCCC)C(=O)NCC(=O)O`, for which the figures for the inhibition in test [3], in test [4] and in test [5] were under 25%, under 25% and over 90%, respectively.

Take `CCCCCCCCCCCCCCC(=O)C(=O)NCCCC(=O)N(C)S(=O)(=O)c1ccc(C)cc1`: the Activity result in test [1] was “Toxic”.

For the compound `CCCCCCCCCCCCCCC(=O)C(=O)N[C@H](C(=O)NCC(=O)OC(C)(C)C)C(C)C`, the inhibition was over 90% in test [3], 78% in test [4] and over 90% in test [5]. Moreover, in test [1], the inhibition at 25 µM came out at 30%.

On to `CCCCCCCCCCCCCCC(=O)C(=O)NCC(=O)OC`, for which, in test [1], the inhibition at 25 µM worked out at 68%.

Turning to `CCCCCCCCCCCCCCC(=O)C(=O)N[C@H](C(=O)NCC(=O)OC)C(C)C`, the inhibition in test [3] is under 25%; in test [4] it was under 25%; in test [5] it was 25%.

As to `CCCCCCCCCCCCCCC(=O)C(=O)N[C@@H](CCCC)COCC(=O)OC(C)(C)C`, the inhibition was 81% in test [3], 57% in test [4] and 44% in test [5].

`CCCCCCCCCCCCCCC(=O)C(=O)N[C@H](/C=C/C=C/C(=O)O)CCCC`: the inhibition at 25 µM in test [1] came out at 74%.

`CCCCCCCCCCCCCCC(=O)C(=O)N[C@H](CCC(=O)O)CC(C)C`: the IC50 in test [2] is 25 µM. The inhibition at 25 µM in test [1] came to 6%.

On to `CCCCCCCCCCCCCCC(=O)C(=O)NCCCC(=O)OCC`, for which, in test [1], the Activity result is “Toxic”.

On to `CCCCCCCCCCCCCCC(=O)C(=O)N[C@@H](CCCC)C(=O)NCC(=O)OCC`, for which the inhibition in test [3] is over 90%; in test [4] it was 63%; in test [5] it was 73%.

`CCCCCCCCCCCCCCC(=O)C(=O)N[C@@H](C)CCC(=O)OC(C)(C)C`: the Activity result in test [1] was “Toxic”.

On to `CCCCCCCCCCC(=O)C(=O)N[C@@H](CCCC)CCC(=O)O`, for which the half-inhibitory concentration (IC50) in test [2] came to 10 µM. The inhibition at 25 µM in test [1] was determined as 62%.

For `CCCCCCCCCCCCCCC(=O)C(=O)N[C@H](/C=C/C(=O)OCC)CCCC`, the inhibition at 25 µM in test [1] is 11%.
